We go through 2 molecules from ChEMBL document CHEMBL2046351, “Discovery of cyclic sulfone hydroxyethylamines as potent and selective β-site APP-cleaving enzyme 1 (BACE1) inhibitors: structure-based design and in vivo reduction of amyloid β-peptides” (J Med Chem, 2012).

One series concerns the target Cytochrome P450 3A4 (Homo sapiens, UniProt P08684). In words: Inhibition of CYP3A4. Type of series: ADME.
The nature of series [1]: AUC (0 to infinity) in C57BL/6 mouse at 6 umol/kg, po dosed in HS15/propylenglycol/citrate buffer, pH 4.75, 50 mM (10/5/85, v/v/v) by LC/MS/MS analysis. Details: dose 6 umol/kg, time infinity, route oral. The format is ADME, organism-based. The settings on record: plasma. The method in brief:
(§1)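 Male C57BL/6 mice were dosed by oral gavage at 10 mL/kg. Blood was sampled at 0.25, 0.5, 1, 2, 4 and 6 h postdose, extracted by acetonitrile precipitation and quantified by LC-MS/MS (typical LLOQ 0.4 ng/mL). AUCinf was obtained by noncompartmental analysis of concentration–time profiles, weighting 1/Y, with at least three terminal log-linear points.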

Series [2] in a line: AUC (0 to infinity) in C57BL/6 mouse at 60 umol/kg, po dosed in HS15/propylenglycol/citrate buffer, pH 4.75, 50 mM (10/5/85, v/v/v) by LC/MS/MS analysis. To be noted: plasma. Type of series: ADME, organism-based. Also on record: dose 60 umol/kg, route oral, time infinity. The method in brief:
as §1

Series [3] relates to Brain. In words: Drug uptake in C57BL/6 mouse brain at 6 umol/kg, po dosed in HS15/propylenglycol/citrate buffer, pH 4.75, 50 mM (10/5/85, v/v/v) measured 4 hrs post dosing by LC/MS/MS analysis. The settings on record: in vivo, pH 4.75, 4 h. The format is ADME, organism-based. The method in brief: (§2)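 Male C57BL/6 mice dosed by oral gavage, 10 mL/kg. Blood sampled 0.25, 0.5, 1, 2, 4, 6 h; brain at 1 and/or 4 h; n = 3 per time. Blood acetonitrile-precipitated, brain water-homogenized then precipitated; LC-MS/MS with weighted linear calibration.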

Series [4] can be described thus: Drug uptake in C57BL/6 mouse blood at 6 umol/kg, po dosed in HS15/propylenglycol/citrate buffer, pH 4.75, 50 mM (10/5/85, v/v/v) measured 4 hrs post dosing by LC/MS/MS analysis. The format is ADME, organism-based. To be noted: read-out: Drug uptake. The method in brief: as §2
Series [5] can be described thus: Ratio of drug uptake in brain to blood in C57BL/6 mouse at 6 umol/kg, po dosed in HS15/propylenglycol/citrate buffer, pH 4.75, 50 mM (10/5/85, v/v/v) measured 1 hr post dosing by LC/MS/MS analysis. The format is ADME, organism-based. The method in brief:
(§3)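 Male C57BL/6 mice received the dose by oral gavage at 10 mL/kg. Blood and brain were collected at 1 and/or 4 h postdose. Brain was homogenised in water, and both matrices were extracted by acetonitrile precipitation and quantified by LC-MS/MS. The ratio is mean brain (nmol/g) over mean blood (nmol/mL) concentration, n = 3.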

Series [6] concerns Brain. Kind of series: Drug uptake in C57BL/6 mouse brain at 60 umol/kg, po dosed in HS15/propylenglycol/citrate buffer, pH 4.75, 50 mM (10/5/85, v/v/v) measured 4 hrs post dosing by LC/MS/MS analysis. Type of series: ADME, organism-based. The settings on record: in vivo, pH 4.75, 4 h. The method in brief:
as §2

Series [7] is described as follows: Ratio of drug uptake in brain to blood in C57BL/6 mouse at 60 umol/kg, po dosed in HS15/propylenglycol/citrate buffer, pH 4.75, 50 mM (10/5/85, v/v/v) measured 1 hr post dosing by LC/MS/MS analysis. Type of series: ADME, organism-based. The method in brief: as §3
Series [8] is described as follows: Ratio of drug uptake in brain to blood in C57BL/6 mouse at 60 umol/kg, po dosed in HS15/propylenglycol/citrate buffer, pH 4.75, 50 mM (10/5/85, v/v/v) measured 4 hrs post dosing by LC/MS/MS analysis. Type of series: ADME, organism-based. The method in brief: as §3
Another series deals with Cathepsin D (Homo sapiens, UniProt P07339). Kind of series: Inhibition of human recombinant CatD using Mca-GKPILFFRLK(DNP)-dR-NH2 as substrate after 1 hr by fluorescence analysis.
The subject of a further series is MDR1 (human). In words: Efflux ratio of permeability from basolateral to apical over apical to basolateral side of MDCK cells expressing human MDR1 at 5 uM after 2 hrs by LC/MS analysis. Type of series: ADME, cell-based, Canis lupus familiaris. To be noted: dog. The method in brief:
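MDCK cells retrovirally transduced with human MDR1, seeded on transwells ≥3 days; bidirectional transport at 5 μM, 2 h, 37 °C, LC/MS quantitation. Papp = (dQ/dt)/(A·C0), A 0.11 cm2; ER = Papp B>A / Papp A>B. Means of at least three experiments.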

Series [9] can be described thus: AUC (0 to infinity) in C57BL/6 mouse at 6 umol/kg, po dosed in carboxymethyl cellulose 0.5% w/v in water/Tween 80 (99.5/0.5, v/v) by LC/MS/MS analysis. The settings on record: in vivo. Details: dose 6 umol/kg, time infinity, route oral. The format is ADME, organism-based. The method in brief:
as §1

The nature of series [10]: Drug uptake in C57BL/6 mouse blood at 60 umol/kg, po dosed in carboxymethyl cellulose 0.5% w/v in water/Tween 80 (99.5/0.5, v/v) measured 1 hr post dosing by LC/MS/MS analysis. Type of series: ADME, organism-based. The settings on record: read-out: Drug uptake. The method in brief:
as §2

The test system of series [11] is Brain. In words: Drug uptake in C57BL/6 mouse brain at 2 umol/kg, iv dosed in N-methyl pyrrolidone/blank plasma (10:90 v/v) measured 1 hr post dosing by LC/MS/MS analysis. The format is ADME, organism-based. The settings on record: in vivo. The method in brief:
(§4)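 Male C57BL/6 mice, saphenous vein injection under light anesthesia, 5 mL/kg. Blood at 5, 30 min and 1, 2, 4, 6, 8 h; brain at 5 min, 1, 4, 8 h; n = 3/time. LC-MS/MS after acetonitrile precipitation (brain water-homogenized). Noncompartmental analysis, 1/Y weighting, terminal slope from ≥3 points.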

A short description of series [12]: Drug uptake in C57BL/6 mouse blood at 2 umol/kg, iv dosed in N-methyl pyrrolidone/blank plasma (10:90 v/v) measured 1 hr post dosing by LC/MS/MS analysis. Type of series: ADME, organism-based. To be noted: read-out: Drug uptake. The method in brief: as §4
In series [13] the test system is Brain. In words: Drug uptake in C57BL/6 mouse brain at 2 umol/kg, iv dosed in N-methyl pyrrolidone/blank plasma (10:90 v/v) measured 4 hrs post dosing by LC/MS/MS analysis. The format is ADME, organism-based. The settings on record: in vivo. The method in brief:
as §4

Series [14] can be described thus: Drug uptake in C57BL/6 mouse blood at 2 umol/kg, iv dosed in N-methyl pyrrolidone/blank plasma (10:90 v/v) measured 4 hrs post dosing by LC/MS/MS analysis. Type of series: ADME, organism-based. The settings on record: read-out: Drug uptake. The method in brief:
as §4

The nature of series [15]: Ratio of drug uptake in brain to blood in C57BL/6 mouse at 2 umol/kg, iv dosed in N-methyl pyrrolidone/blank plasma (10:90 v/v) measured 1 hr post dosing by LC/MS/MS analysis. The format is ADME, organism-based. The method in brief: as §4
Series [16] deals with Brain. In words: Drug uptake in C57BL/6 mouse brain at 6 umol/kg, po dosed in carboxymethyl cellulose 0.5% w/v in water/Tween 80 (99.5/0.5, v/v) measured 1 hr post dosing by LC/MS/MS analysis. The format is ADME, organism-based. The settings on record: in vivo. The method in brief: as §2
Series [17] is described as follows: Drug uptake in C57BL/6 mouse blood at 6 umol/kg, po dosed in carboxymethyl cellulose 0.5% w/v in water/Tween 80 (99.5/0.5, v/v) measured 1 hr post dosing by LC/MS/MS analysis. To be noted: read-out: Drug uptake. Type of series: ADME, organism-based. The method in brief: as §2
Series [18] relates to Brain. Kind of series: Drug uptake in C57BL/6 mouse brain at 6 umol/kg, po dosed in carboxymethyl cellulose 0.5% w/v in water/Tween 80 (99.5/0.5, v/v) measured 4 hrs post dosing by LC/MS/MS analysis. The format is ADME, organism-based. The settings on record: in vivo. The method in brief: as §2
The nature of series [19]: Ratio of drug uptake in brain to blood in C57BL/6 mouse at 6 umol/kg, po dosed in carboxymethyl cellulose 0.5% w/v in water/Tween 80 (99.5/0.5, v/v) measured 1 hr post dosing by LC/MS/MS analysis. The format is ADME, organism-based. The method in brief:
as §2

The target of a further series is Beta-secretase 1 (Homo sapiens, UniProt P56817).
Sequence of Beta-secretase 1 (P56817 whole entry): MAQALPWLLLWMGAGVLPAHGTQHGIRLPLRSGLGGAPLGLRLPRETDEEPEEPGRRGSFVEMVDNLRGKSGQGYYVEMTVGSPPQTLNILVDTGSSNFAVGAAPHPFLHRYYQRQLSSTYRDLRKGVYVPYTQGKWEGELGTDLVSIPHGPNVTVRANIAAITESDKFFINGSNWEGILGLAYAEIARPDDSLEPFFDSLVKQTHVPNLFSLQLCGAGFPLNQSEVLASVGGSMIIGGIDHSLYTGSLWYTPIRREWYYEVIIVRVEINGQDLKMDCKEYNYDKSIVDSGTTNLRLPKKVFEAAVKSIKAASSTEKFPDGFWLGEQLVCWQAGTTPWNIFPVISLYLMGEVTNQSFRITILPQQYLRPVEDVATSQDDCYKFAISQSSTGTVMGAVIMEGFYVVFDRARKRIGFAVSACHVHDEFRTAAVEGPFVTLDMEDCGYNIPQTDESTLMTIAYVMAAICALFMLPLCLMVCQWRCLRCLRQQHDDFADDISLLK

Sequence of Cathepsin D (P07339 65-162 limits assumed): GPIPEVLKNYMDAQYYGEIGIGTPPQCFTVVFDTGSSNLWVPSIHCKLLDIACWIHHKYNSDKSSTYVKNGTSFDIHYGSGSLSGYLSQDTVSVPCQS
Sequence of Cathepsin D (P07339 169-412 limits assumed): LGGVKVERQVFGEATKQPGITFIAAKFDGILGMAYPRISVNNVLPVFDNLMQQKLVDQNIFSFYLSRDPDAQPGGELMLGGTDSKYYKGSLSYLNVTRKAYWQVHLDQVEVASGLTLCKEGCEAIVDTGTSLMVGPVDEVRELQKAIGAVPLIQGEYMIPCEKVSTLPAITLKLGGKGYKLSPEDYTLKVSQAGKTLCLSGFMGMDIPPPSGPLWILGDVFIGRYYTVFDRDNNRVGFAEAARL
Sequence of Cytochrome P450 3A4 (P08684 whole entry): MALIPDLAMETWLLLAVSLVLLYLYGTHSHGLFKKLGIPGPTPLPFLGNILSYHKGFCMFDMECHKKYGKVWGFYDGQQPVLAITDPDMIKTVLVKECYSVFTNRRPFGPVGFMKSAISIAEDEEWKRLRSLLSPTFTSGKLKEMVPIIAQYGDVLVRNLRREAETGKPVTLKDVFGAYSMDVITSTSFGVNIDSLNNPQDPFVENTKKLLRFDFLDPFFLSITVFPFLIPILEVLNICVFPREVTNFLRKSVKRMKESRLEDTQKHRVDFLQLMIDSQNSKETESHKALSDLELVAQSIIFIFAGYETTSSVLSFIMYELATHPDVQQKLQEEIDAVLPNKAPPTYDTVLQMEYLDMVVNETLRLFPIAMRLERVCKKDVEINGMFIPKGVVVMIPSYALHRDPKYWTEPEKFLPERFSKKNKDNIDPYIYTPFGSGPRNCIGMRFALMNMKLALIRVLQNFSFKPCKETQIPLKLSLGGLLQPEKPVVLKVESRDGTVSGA

Broadly, the IC50 is the concentration at which inhibition is half-maximal. The term AUC(0-inf) denotes total exposure, with the tail of the curve extrapolated. In general, Kp refers to tissue or fluid exposure divided by exposure in the circulation. Molecule `CC(C)(C)c1cccc(CN[C@H]2CS(=O)(=O)C[C@@H](Cc3cc(F)c(N)c(OC(C(F)(F)F)C(F)(F)F)c3)[C@@H]2O)c1` yielded an IC50 on Cytochrome P450 3A4 of 300 nM. In addition, the AUC(0-inf) in [1] stood at 0.398 µM·h; in series [2] it was 4.07 µM·h. Also, the Drug uptake is reported as 0.01 nmol/g in the series on Brain [3] and 0.15 nmol/g with Brain [6]. Moreover, the concentration at 4 h in series [4] worked out at 30 nM. The Kp at 1 h amounted to 0.3 in series [5] and 0.5 in series [7]. Further, in series [8], the Kp at 4 h was 0.8.
In general, efflux ratio refers to the permeability from basolateral to apical divided by that in the opposite direction, in the common usage. For `CC(C)(C)c1cccc(CN[C@H]2CS(=O)(=O)C[C@@H](Cc3cc(F)c(N)c(OCC(F)(F)F)c3)[C@@H]2O)c1`, the figures for the IC50 at Cathepsin D and against Beta-secretase 1 were 690 nM and 6 nM, respectively. Besides, in the series with MDR1 (human), the efflux ratio at 2 h, 5 µM is 5. This molecule registered an AUC(0-inf) in [9] of 0.466 µM·h. For the same molecule, the concentration at 1 h was determined as 4100 nM in series [10], 60 nM in series [12] and 30 nM in series [17]. The Drug uptake is recorded as 0.11 nmol/g in the series with Brain [11], 0.01 nmol/g in the series with Brain [13], 0.08 nmol/g in the series with Brain [16] and 0.11 nmol/g in the series with Brain [18]. Moreover, in [14], the concentration at 4 h is 10 nM. Besides, the Kp at 1 h in series [15] is 1.8; in [19], 2.7.
